INS promoter act: TRM-6 insulin promoter activation | activation, % at 2 µM | AID 1296 | actives 0.81% (n = 130,000) | TRM-6 cells, insulin promoter eGFP reporter, imaging; plate-scaled: unstimulated 0, stimulated control 100;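 active = activation at 2 µM above a set limit, confirmed on inspection of the cell images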;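 note: share of cells whose green reporter signal exceeds an intensity cutoff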
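Test system: human fetal islet-derived TRM-6 cells with tamoxifen-inducible insulin promoter–eGFP reporter. Compound dosing: 2 µM final, single concentration. Incubation: tamoxifen pre-incubation 15 h overnight, then compound exposure 48 h at 37 °C. Signal: fixed-cell fluorescence microscopy, eGFP plus Hoechst.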
Numbers stand for hits; i = inactive. Only a selection was taken, and hits are over-represented in it overall.

SMILES	INS promoter act
COc1ccc(C(=O)/C=C/Nc2cccc(O)c2)cc1	80
O=S(NC1CCCCC1)C12CC3CC(CC(C3)C1)C2 (configuration not stated)	i
O=C(CSc1nc2ccccc2c(=O)n1NC(=O)c1ccccc1)c1ccccc1	i
COc1ccc(CCNC(=O)C2CCCN(c3nn4c(=O)cc(C)nc4s3)C2)cc1OC (configuration not stated)	i
Clc1ccc(CSc2nnc(Cn3cnc4ccccc43)o2)cc1	i
CCCOc1ccc2c3c(c(=O)oc2c1OCCC)CCCC3	i
O=S(=O)(c1ccc2nnn(O)c2c1)N1CCCCC1	i
COc1cccc(C(=O)Nc2ccc(Cl)c(C(F)(F)F)c2)c1	i
COc1ccc(N(CC(=O)N2CCN(Cc3ccc4c(c3)OCO4)CC2)S(C)(=O)=O)cc1OC	i
C/C(=N/NC(=O)CNC(=O)C1COc2ccccc2O1)c1cccc(O)c1 (configuration not stated)	i
CCCNC(=O)CN(CCc1ccccc1)S(C)(=O)=O	93
Cc1ccccc1S(=O)(=O)c1c(C)cc(C)n(CC(C)C)c1=O	i
CC(c1ccccc1)n1cc(C(=O)NCCCn2ccnc2)nn1 (configuration not stated)	i
Cc1cc(C)cc(NC(=S)NCc2ccc3c(c2)OCO3)c1	i
FC(F)(F)c1cc(-c2ccccc2)nc(N2CCOCC2)n1	i
CC(C)NC(=O)C1CCCN(S(=O)(=O)c2cccs2)C1 (configuration not stated)	i
CC(=O)N1CCN(c2ncnc3sc(-c4ccccc4)cc23)CC1	i
CCOC(=O)CSc1nnc(NCC(=O)OC(C)C)c(=O)[nH]1	i
COc1ccc(S(=O)(=O)N(C)CC(=O)N2CCOCC2)cc1	i
Cn1c(=O)oc2cc(S(=O)(=O)NCCN3CCc4ccccc4C3)ccc21	i
CCOC(=O)c1c(NC(=O)Cn2nnc(-c3ccccc3Cl)n2)sc(C)c1C	i
O=C(O)CS(=O)(=O)CC(=O)NCc1cccc(C(F)(F)F)c1	i
CC1CCN(Cc2c(O)ccc3c2O/C(=C\c2ccco2)C3=O)CC1	486
O=C(Cn1cc(C(=O)C(F)(F)F)c2ccccc21)NCc1ccco1	i
N#CC1=C(N)OC2=C(C(=O)CCC2)C1c1ccc(OC(=O)N2CCOCC2)cc1 (configuration not stated)	i
SMILES	INS promoter act
CC(CC(=O)Nc1nc2ccccc2[nH]1)c1ccccc1 (configuration not stated)	i
CC12CN3CC(C)(CN(C1)C3c1ccc3c(c1)OCO3)C2=O (configuration not stated)	438
Cc1cccc(-c2csc(N)c2C(=O)OC(C)C)c1	i
O=c1c2oc3ccccc3c2[nH]c(=S)n1-c1ccc(F)cc1	i
O=C1CC(N2CCN(c3nc4ccccc4s3)CC2)C(=O)N1c1cccc(F)c1 (configuration not stated)	i
Nc1c(C(=O)Nc2ccccc2)sc2nc(-c3ccco3)ccc12	i
CCOc1cc(CNCCCN2CCOCC2)cc(Br)c1OCc1ccccc1Cl	i
CCOCCn1c(SC)nc2c1c(=O)[nH]c(=O)n2C	i
COCCCNC(=O)CNC(=S)N(Cc1ccc(F)cc1)C1CCCCC1	i
Cc1nc2ccc([N+](=O)[O-])cc2s1	i
Cc1ccc(C(=O)COC(=O)CCc2nc3ccccc3[nH]c2=O)cc1C	i
CC(=O)c1ccc2cccc3c2c1N=CN3C	130.0
CCOC(=O)c1ccc(NC(=O)COc2ccc(-n3cnnn3)cc2)cc1	i
Cc1c(Cl)cccc1NC(=O)CSCC(N)=O	i
NC(=O)CSc1nnc(COc2ccccc2)n1CCc1ccccc1	i
CCOC(=O)c1c(CN2CCN(C)CC2)oc2ccc(OC)cc12	138
COc1ccc(NCc2nnc(SCC(=O)Nc3cc(C(F)(F)F)ccc3Cl)o2)cc1	i
CCOC(=O)CC(NC(=O)CCc1c(C)nc2nc(C)nn2c1C)c1ccc(C)cc1 (configuration not stated)	i
Cc1cccc(N2C(=O)CC(N(O)c3ccccc3)C2=O)c1 (configuration not stated)	i
Cn1c(=O)c(-c2ccccc2)nc2ccccc21	i
COc1ccc(C2CC(=O)N(CCCN(C)CCc3ccc(OC)c(OC)c3)C2)cc1 (configuration not stated)	i
CC1CN(c2nc3ccccc3cc2-c2ccccc2)CC(C)O1 (configuration not stated)	i
N#C/C(=C/c1ccc(-c2ccc(S(N)(=O)=O)cc2)o1)c1nc2ccccc2s1	257
CCOc1ccc(N(C(=O)Cn2nnc3ccccc32)C(C(=O)NC(C)(C)CC)c2cccn2C)cc1 (configuration not stated)	462.5
CCCn1ncc([C@@H]2C[C@H]3CN(Cc4cccc(Cl)c4)C(=O)[C@]34CCCN24)c1C	i
SMILES	INS promoter act
O=C(CCn1c(=O)oc2ccccc21)N1CCN(c2ccccc2Cl)CC1	i
C#CCOCCOCCOCCNc1nc(N2CCN(C(=O)[C@H]([C@@H](C)O)n3cc(CCCCN)nn3)CC2)nc(N2CCN(C(=O)[C@H](C)n3cc(CCCN=C(N)N)nn3)CC2)n1	i
Cc1onc(-c2ccccc2)c1C(=O)N1CCCN(C(=O)c2c(-c3ccccc3)noc2C)CC1	i
Cc1c(=O)n(OCc2ccccc2)c2ccccc2[n+]1[O-]	i
O=C(N/N=C/c1ccc(Cl)cc1Cl)C1CCN(c2ncc(C(F)(F)F)cc2Cl)CC1	i
COC(=O)c1cn(C(=O)c2ccc(Br)o2)c2ccccc12	i
Cc1c(OCc2nn[nH]n2)ccc2c3c(c(=O)oc12)CCCC3	i
COc1cccc(NC(=O)Cc2ccccc2)c1	i
CCN(CC)S(=O)(=O)c1ccc2c(c1)nc(SCC(=O)N1CCCCCC1)n2-c1ccc(OC)cc1	i
CCNc1nc(Oc2ccc(=O)[nH]n2)nc(SC)n1	i
FC(F)(F)c1cccc(-c2nnc(-c3ccccc3)c(N3CCOCC3)n2)c1	233
O=C(/C=C/c1c(F)cccc1Cl)Nc1nc2ccccc2[nH]1	i
CCOC(=O)C1=C(C)Nc2ccccc2N=C1NC(=O)Cc1ccc(Br)cc1	223
Cc1ccc2c(c1)c1c(n2CC(O)Cn2nc(C)c(Br)c2C)CCCC1 (configuration not stated)	83.3
Nc1nnc(Cc2ccc(Cl)cc2Cl)s1	97
Cc1cc(NC(=O)CCC(=O)N(c2ccccc2)C(C(=O)NC2CCCCC2)c2cccs2)no1 (configuration not stated)	i
CCC(C)NC(=O)c1n[nH]c(=O)c2ccccc12 (configuration not stated)	i
CCc1ccc(NC(=O)CSc2ccccn2)cc1	i
COc1ccc(N2CCSC2C(=O)NN)cc1 (configuration not stated)	i
Cc1cn(C(=O)c2cccc(Br)c2)c(C)n1	i
N#Cc1c(C(F)(F)F)cc(-c2ccccc2)nc1SCc1nc(N)nc(N2CCOCC2)n1	251
O=C1OC2(CCCC2)OC(=O)C1=Cc1c[nH]c2ccccc12	i
COc1ccc(N2C(=O)CC(SCC(=O)O)C2=O)cc1 (configuration not stated)	438
O=S(=O)(Nc1ccc2c(c1)OCCO2)c1ccc2oc3ccccc3c2c1	i
CN=C1c2cc3cc(OC)ccc3n2CCN1C	i

From PubChem BioAssay
